Only some compounds are listed: those with a hit (about 3.7% of all), similar ones and a draw of the others.
KCNQ1 inh: inhibitors of human KCNQ1 potassium channel; AID 2642; 310,000 compounds, 1.3% hits; B-score at 10 µM; CHO-K1 KCNQ1, FluxOR thallium flux fluorescence; stronger effect = higher value;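 active means compounds whose thallium flux B-score, printed positive for inhibition, exceeds three library SD while starting fluorescence stays within three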;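 further: channel opened by potassium depolarization with thallium stimulus after 20 min compound exposure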
hERG protect: hERG (human) protection from proarrhythmic block; Q12809; CHO-hERG, FluxOR thallium flux, dofetilide IC70 present; activation (rescue from dofetilide block), less the hit threshold, % at 10 µM; 310,000 compounds, 0.51% hits;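 active means activation above the mean of controls blocked by dofetilide plus 5 SD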;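 further: thallium influx through hERG after potassium depolarization seen as dye fluorescence rise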
KCNQ1 pot: potentiates or activates the human KCNQ1 potassium channel; P51787; CHO-K1 KCNQ1, thallium flux FluxOR fluorescence; stronger effect = higher value; B-score at 10 µM; 310,000 compounds, 0.35% hits; AID 2648;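 active means fluorescence ratio B-score, a plate-corrected score, at least three library SD, with initial intensity B-score within 5 SD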
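Schedule – 37 °C overnight plating, 90-min dark dye load, 20-min compound pretreatment · System – stable KCNQ1 CHO-K1 line · Probe or stimulus – thallium- and potassium-containing depolarizing buffer · Measured by – kinetic FluxOR fluorescence, 10 s baseline plus 110 s post-stimulus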
KCNK3 block: human KCNK3 channel inhibition, primary screen. O14649. CHO-KCNK3 thallium flux, FluxOR fluorescence; stronger effect = lower value. B-score at 10 µM. 340,000 compounds, 0.84% hits;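 active means B-score under library mean minus 4 SD, starting fluorescence ratio at most library mean plus 5 SD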;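 further: more negative B-score means stronger inhibition of thallium flux through KCNK3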
Kir21 block: blocks the mouse Kir2.1 inward-rectifier potassium channel; P35561; HEK293-Kir2.1, FluxOR thallium flux fluorescence; stronger effect = lower value; B-score at 10 µM; 310,000 compounds, 0.85% hits; AID 1672;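 active means fluorescence ratio B-score at or below minus 3 SD of library scores, with starting-brightness B-score within 2 SD, cut at about -4.2 in these data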;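 further: channel flux triggered by added potassium and thallium sulfate stimulus; B-score of peak minus minimum fluorescence over baseline after thallium stimulus; more negative B-score means stronger Kir2.1 block with less thallium influx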
KCNK9 inh: blocks the human KCNK9 two-pore domain potassium channel; 310,000 compounds, 1.2% hits; AID 488922; HEK293 KCNK9, FluxOR thallium flux fluorescence; stronger effect = lower value; Q9NPC2; B-score at 10 µM;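 active means ratio B-score over 3 SD below the library mean, with starting fluorescence within 5 SD of its mean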;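 further: negative B-score means less thallium flux so channel inhibition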
Each line names hits and unclear results; the compound was inactive in the other large screens.

CC(=O)c1ccc(OC(=O)CCc2nc3ccccc3s2)cc1	none
CCC(=O)NC(=S)NNC(=O)c1ccc(OC)cc1	KCNK9 inh -7.2
Fc1ccc(NC(=S)Nc2ccc(F)c(Cl)c2)cc1Cl	KCNQ1 inh 13, KCNK3 block -9.17, Kir21 block -5.43, KCNK9 inh -6.7
O=[N+]([O-])c1ccc2nc(C3CCCCC3)[nH]c2c1	none
CCOC(=O)c1c(C)oc2cc(Br)c(OC)cc12	hERG protect 9.4
Clc1ccc(OCCn2ccnc2)c2ccccc12	KCNQ1 inh 6
Cc1ccc(S(=O)(=O)C(C)C(=O)c2ccc3c(c2)OCCO3)cc1 (configuration not stated)	Kir21 block -4.27
Nn1c(Cc2cccc3ccccc23)nnc1SCCOc1ccc(Br)cc1	none
CC(C)(C)OC(=O)NCCc1nnc(SCc2cccc(Cl)c2)o1	Kir21 block -12
CCOc1ccc(-c2nn(-c3ccccc3)cc2/C=C2\SC(=S)N(Cc3ccco3)C2=O)cc1	none
CN1CCN(C2=Cc3ccccc3Sc3cc(F)c(Cl)cc32)CC1	none
COC(=O)c1[nH]c2cc(C)ccc2c1NC(=O)CN1CCN(C(=O)c2ccco2)CC1	none
CCNC(=S)N(CCc1c(C)[nH]c2ccc(F)cc12)Cc1cccnc1	none
CCCCCN(C(=O)CCC(=O)OCc1cccc(C)c1)c1c(N)n(CCCC)c(=O)[nH]c1=O	none
O=c1c2ccccc2[nH]c(=S)n1C1CCCCC1	hERG protect 9.3, KCNQ1 pot 9
CON(C)c1nc(OCCNC(=O)OCc2ccc(Cl)cc2Cl)nc(N(C)C)n1	Kir21 block -4.3
Cc1ccc(Cn2ccc(NC(=O)c3cc(-c4ccc(Cl)cc4)on3)n2)cc1	none
CCCc1cc(=O)[nH]c2nnc(SCC(=O)NCc3ccc4c(c3)OCO4)n12	none
Cc1ccc(C(=O)N2CC(=O)NC(=O)C2)cc1	hERG protect 5.3
O=C(CSc1nc(-c2ccc(Cl)cc2)cs1)Nc1cccc([N+](=O)[O-])c1	KCNQ1 inh 6
O=C([C@@H]1CCCN1C(=O)c1cccs1)N1CCN(S(=O)(=O)c2cccc(F)c2)CC1	none (no result: KCNQ1 inh, hERG protect, KCNQ1 pot, Kir21 block, KCNK9 inh)
COC(=O)C1=C(C)N(c2cccc(OC)c2)C(=O)/C1=C\c1ccco1	KCNK9 inh -7.3
C=CC(C)(O)CCCC(C)CCCC(C)CCCC(C)C (configuration not stated)	none (no result: KCNQ1 inh, hERG protect, KCNQ1 pot, Kir21 block, KCNK9 inh)
COc1ccc(-n2cc(C(=O)c3cc(Cl)ccc3O)cc(C#N)c2=O)cc1	KCNQ1 inh 6
O=C(Nc1ccc(Cl)cc1)C1CCCN(C2=NS(=O)(=O)c3ccccc32)C1 (configuration not stated)	none (no result: KCNQ1 inh, hERG protect, KCNQ1 pot, Kir21 block, KCNK9 inh)
CC(=O)Cc1nsc(NC(=O)c2ccccc2)n1	none
O=C1C(=O)N(CCN2CCOCC2)C(c2cccnc2)/C1=C(/O)c1ccccc1 (configuration not stated)	none (no result: KCNK3 block)
CC(=O)Nc1ccc(NC(=S)Nc2ccc(Br)cc2)cc1	KCNQ1 inh 6
COc1ccc(OC)c(-c2csc(NC(=O)Cc3cc(OC)c(OC)c(OC)c3)n2)c1	none
COc1ccc(CCNC(=O)COc2cccc3c2OC(C)(C)C3)cc1OC	Kir21 block -5.8
Cc1cc(C)n2nc(C(=O)N3CCOCC3)nc2n1	hERG protect 8.0
COc1cc(-c2n[nH]c(=S)n2C(C)c2ccccc2)cc(OC)c1OC (configuration not stated)	Kir21 block -4.3
COC(=O)c1ccc(C)cc1	none (no result: KCNQ1 inh, hERG protect, KCNQ1 pot, Kir21 block, KCNK9 inh)
COc1ccc(OC(=O)c2cccnc2)cc1	none
CCc1ccc(CNC(=O)C2CCN(S(=O)(=O)N3CCCC3)CC2)cc1	none
CC(=O)C[C@H]1c2cc(C(F)(F)F)ccc2S(=O)(=O)N1C1CCCCC1	KCNQ1 pot 10
CCOC(=O)c1ccccc1OC(=O)CS(=O)c1ccccc1[N+](=O)[O-] (configuration not stated)	KCNQ1 inh 6
O=C(Cc1ccc(Br)cc1)Nc1ccccc1Sc1ccccc1	none
O=C(CCC(=O)Nc1ccc(Cl)cc1)N/N=C/c1ccc2c(c1)OCO2	KCNQ1 inh 6
CC(c1ccon1)N(C)C(=O)CCc1nnc(C2(c3ccc(Cl)cc3)CCC2)o1 (configuration not stated)	Kir21 block -4.86
C=CCn1c(O)c(N=NC(=S)Nc2cccc(C)c2)c2ccccc21	hERG protect 19, KCNQ1 pot 40
O=[N+]([O-])c1ccccc1NC1CCN(Cc2ccccc2)CC1	Kir21 block -7.04
CCCCN(c1ccccc1)S(=O)(=O)N(C)C	Kir21 block -5.13
COc1ccccc1NS(=O)(=O)c1ccc2oc(SCc3ccc(F)cc3)nc2c1	none
CC1CCCC(n2c(=S)[nH]c3ccccc3c2=O)C1C (configuration not stated)	KCNQ1 pot 41
CC(=O)Oc1ccc(C(=O)NCc2ccco2)cc1	none
CCNc1nc(NCC)n2c(SCC(=O)Nc3ccc(F)cc3)nnc2n1	none
COc1ccc(N(C)C(=O)c2ccc3nc(-c4ccccc4)c(-c4ccccc4)nc3c2)cc1	KCNQ1 inh 9, KCNK9 inh -7.36
Cc1ccc(C(=O)COC(=O)CNC(=O)Cc2ccccc2)cc1[N+](=O)[O-]	none
Cc1ccc(COCCN2CCN(S(=O)(=O)c3ccc(C)cc3)CCC2=O)cc1	none
CC1CCCN(C(=O)CN(c2ccccc2)S(=O)(=O)c2ccc(F)cc2)C1 (configuration not stated)	none (no result: KCNQ1 inh, hERG protect, KCNQ1 pot, Kir21 block, KCNK9 inh)
CC1CN(c2nc3ccccc3nc2C(C#N)C(=O)NCc2ccc3c(c2)OCO3)CC(C)O1 (configuration not stated)	KCNQ1 pot 23
CCOc1cccc(C(=O)Nc2cccc(-c3nnc(-c4ccc(C)cc4)o3)c2)c1	none
CC(=O)c1ccccc1NS(=O)(=O)c1cccc2nsnc12	none
COCCn1c(-c2ccc(OC)cc2)cnc1SCC(=O)Nc1ccc(OC)cc1OC	KCNQ1 inh 6
Cc1c(NC(=O)c2ccc3c(c2)OCO3)cccc1-c1nc2ccccc2o1	hERG protect 6.0
CN(C)C(=O)Cn1cnc2c(cnn2-c2ccc(F)cc2)c1=O	none
CC(C)=CCC[C@](C)(O[C@@H]1O[C@H](CO[C@@H]2OC[C@@H](O)[C@H](O)[C@H]2O)[C@@H](O)[C@H](O)[C@H]1O)C1CC[C@]2(C)C1[C@H](O)CC1[C@@]3(C)CC[C@H](O[C@@H]4O[C@H](CO)[C@@H](O)[C@H](O)[C@H]4O)C(C)(C)C3CC[C@]12C (some centres not stated)	none (no result: KCNQ1 inh, hERG protect, KCNQ1 pot, Kir21 block, KCNK9 inh)
COc1ccccc1OCC#CCNC1CCCCC1C (configuration not stated)	Kir21 block -5.51

High-throughput results from PubChem BioAssay.
